Measurements from ChEMBL document CHEMBL4257558, “Synthesis of dihydronaphthalene analogues inspired by combretastatin A-4 and their biological evaluation as anticancer agents” (Medchemcomm, 2018).
Calls of active or inactive are those of the source. No cut-off for these calls is given here.

Tests used:
Bos taurus [1] = species: Bos taurus; assay: Inhibition of [3H]colchicine binding to calf brain tubulin at 5 uM incubated for 10 mins by scintillation counting method relative to control
Outline: (§1)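 Tubulin at 1.0 μM with 5.0 μM [3H]colchicine, 5% (v/v) DMSO and test compound at 1.0 or 5.0 μM. Binding-stabilizing buffer: 1.0 M monosodium glutamate (pH 6.6), 0.5 mg mL–1 BSA, 0.1 M glucose-1-phosphate, 1.0 mM MgCl2, 1.0 mM GTP. Incubated 10 min at 37 °C, stopped with ice-cold water, trapped on DEAE-cellulose filters and scintillation-counted. Counts corrected for filter binding without tubulin; percent inhibition versus no-inhibitor samples.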

Bos taurus [2] = species: Bos taurus; assay: Inhibition of [3H]colchicine binding to calf brain tubulin at 1 uM incubated for 10 mins by scintillation counting method relative to control; outline: as §1
NCI-H460 = assay: Growth inhibition of human NCI-H460 cells after 48 hrs by SRB assay; assay type: functional; conditions: NCI-H460, 48 h
Outline: (§2)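 Cells plated at 7000–8000 per well in DMEM with 5% FBS/1% gentamicin, grown 24 h at 37 °C, 5% CO2. Compounds from 10 mg/mL DMSO stock added as serial dilutions; doxorubicin and paclitaxel as positive controls.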

[3] = Inhibition of bovine brain tubulin polymerization preincubated for 15 mins followed by GTP addition and measured for 20 mins by spectrophotometric method; set-up: species or system Bos taurus
Outline: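 Final mixture: 10 μM (1 mg/mL) bovine brain tubulin, 0.8 M monosodium glutamate pH 6.6, 4% DMSO, 0.4 mM GTP, varied compound concentrations. All components except GTP preincubated 15 min at 30 °C, chilled to 0 °C, GTP added, then jumped to 30 °C.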

SK-OV-3 = assay: Growth inhibition of human SKOV3 cells after 48 hrs by SRB assay; assay type: functional; conditions: SK-OV-3, 48 h; outline: as §2
DU-145 = assay: Growth inhibition of human DU145 cells after 48 hrs by SRB assay; assay type: functional; conditions: DU-145, 48 h; outline: as §2
MDA-MB-231 [4] = assay: Vascular disrupting activity in luciferase expressing human MDA-MB-231 cells xenografted in BALB/c SCID mouse at 200 mg/kg, ip at 4 hrs by bioluminescence imaging method relative to control; assay type: functional
Outline: (§3)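 Orthotopic tumors from 1 × 10^6 MDA-MB-231-luc cells in PBS/50% Matrigel injected into left upper mammary fat pad of BALB/c SCID mice. Dynamic BLI over 30 min after luciferin injection at baseline, then 4 and 24 h after IP dosing in saline (200 mg/kg in the mouse shown), with fresh luciferin each time; signal reduction expressed versus baseline.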

MDA-MB-231 [5] = assay: Vascular disrupting activity in luciferase expressing human MDA-MB-231 cells xenografted in BALB/c SCID mouse at 200 mg/kg, ip at 24 hrs by bioluminescence imaging method relative to control; assay type: functional; outline: as §3
A549 = assay: Vascular disrupting activity in human A549 cells xenografted in T-cell deficient athymic homozygous nude rat assessed as reduction of blood flow at 15 mg/kg, ip after 2 hrs by color doppler ultrasound imaging method; assay type: functional, organism-based
Outline: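 Nude rat bearing subcutaneous leg A549 tumor (3 × 10^6 cells in serum-free medium with 50% Matrigel; tumor about 0.5 cm3). Under isoflurane, color-Doppler ultrasound performed before and 2 h after 15 mg/kg IP in 500 μl saline; tumor blood perfusion compared with baseline.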

| inhibition (Bos taurus [1]) [%] | inhibition (Bos taurus [2]) [%] | GI50 (NCI-H460) [nM] | IC50 [3] [nM] | GI50 (SK-OV-3) [nM] | GI50 (DU-145) [nM] | SMILES | Activity (MDA-MB-231 [4]) [%] | Activity (MDA-MB-231 [5]) [%] | Activity (A549) |
| --- | --- | --- | --- | --- | --- | --- | --- | --- | --- |
| 98 | 81 | 21.6 | 1200 | 6.22 | 7.3 | COc1ccc2c(c1O)CCC=C2C(=O)c1cc(OC)c(OC)c(OC)c1 |  |  |  |
|  |  | 52.4 | > 20000 | 12.9 | 12.6 | COc1cc(C(=O)C2=CCCc3c2ccc(OC)c3OP(=O)([O-])[O-])cc(OC)c1OC.[Na+].[Na+] | 99 | 81 |  |
|  |  | 3.73 | > 20000 | 1.9 | 3.27 | COc1cc(C2=CCCc3c2ccc(OC)c3OP(=O)(O)O)cc(OC)c1OC |  |  | Active |
